System: MOLT-4
Assay: Growth inhibition of human MOLT4 cells after 48 hrs by sulforhodamine B assay
Type: functional
Settings: MOLT-4, 48 h
How it was run: (§1)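 NCI 60-human-tumor-cell-line panel, with compounds tested over a 5-log dose range. Values are taken from dose-response curves as log10 molar concentrations: GI50 is 50% net growth inhibition, TGI is total growth inhibition, and LC50 is 50% net cell death.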

SMILES | GI50 [µM] | LC50 [µM]
COc1ccc(CNc2nc3cc(N)cc(N)c3nc2-c2ccccc2)cc1OC | 3.47 | > 100
Nc1cc(N)c2nc(-c3ccccc3)c(Sc3ccc(Cl)c(Cl)c3)nc2c1 | 4.07 | > 100
Nc1cc(N)c2nc(-c3ccccc3)c(NCc3ccc(Cl)c(Cl)c3)nc2c1 | 2.09 | > 100
Nc1cc(N)c2nc(-c3ccccc3)c(Sc3ccc(F)cc3)nc2c1 | > 100 | > 100
COc1ccc(Sc2nc3cc(N)cc(N)c3nc2-c2ccccc2)cc1 | 4.17 | > 100
COc1cc(CNc2nc3cc(N)cc(N)c3nc2-c2ccccc2)cc(OC)c1OC | 12.3 | > 50.1
Nc1cc(N)c2nc(-c3ccccc3)c(Oc3ccc(Cl)c(Cl)c3)nc2c1 | 6.31 | > 100
COc1cc(CNc2nc3cc(N)cc(N)c3nc2-c2ccccc2)cc(OC)c1 | 3.02 | > 100
Nc1cc(N)c2nc(-c3ccccc3)c(Oc3ccc(F)cc3)nc2c1 | 6.61 | > 100
Nc1cc(N)c2nc(-c3ccccc3)c(NCc3ccc(F)cc3)nc2c1 | > 100 | > 100
COc1ccc(Oc2nc3cc(N)cc(N)c3nc2-c2ccccc2)cc1 | 5.37 | > 100

Same assay, conditions: MOLT-4, 48 h, read-out: pTGI (converted)

SMILES | TGI [µM]
COc1ccc(CNc2nc3cc(N)cc(N)c3nc2-c2ccccc2)cc1OC | > 100
Nc1cc(N)c2nc(-c3ccccc3)c(Sc3ccc(Cl)c(Cl)c3)nc2c1 | > 100
Nc1cc(N)c2nc(-c3ccccc3)c(NCc3ccc(Cl)c(Cl)c3)nc2c1 | > 100
Nc1cc(N)c2nc(-c3ccccc3)c(Sc3ccc(F)cc3)nc2c1 | > 100
COc1ccc(Sc2nc3cc(N)cc(N)c3nc2-c2ccccc2)cc1 | > 100
COc1cc(CNc2nc3cc(N)cc(N)c3nc2-c2ccccc2)cc(OC)c1OC | > 50.1
Nc1cc(N)c2nc(-c3ccccc3)c(Oc3ccc(Cl)c(Cl)c3)nc2c1 | > 100
COc1cc(CNc2nc3cc(N)cc(N)c3nc2-c2ccccc2)cc(OC)c1 | > 100
Nc1cc(N)c2nc(-c3ccccc3)c(Oc3ccc(F)cc3)nc2c1 | > 100
Nc1cc(N)c2nc(-c3ccccc3)c(NCc3ccc(F)cc3)nc2c1 | > 100
COc1ccc(Oc2nc3cc(N)cc(N)c3nc2-c2ccccc2)cc1 | 93.3

System: HCC 2998
Assay: Growth inhibition of human HCC2998 cells after 48 hrs by sulforhodamine B assay
Type: functional
Settings: HCC 2998, 48 h
How it was run: as §1

SMILES | GI50 [µM] | LC50 (50% net cell kill) [µM]
COc1ccc(CNc2nc3cc(N)cc(N)c3nc2-c2ccccc2)cc1OC | 22.9 | > 100
COc1cc(OC)cc(Oc2nc3cc(N)cc(N)c3nc2-c2ccccc2)c1 | 2.51 | –
COc1ccc(CNc2nc3cc(N)cc(N)c3nc2-c2ccccc2)cc1 | 21.9 | > 100

Same assay, conditions: HCC 2998, 48 h, read-out: pTGI (converted)

SMILES | TGI [µM]
COc1ccc(CNc2nc3cc(N)cc(N)c3nc2-c2ccccc2)cc1OC | 56.2
COc1cc(OC)cc(Oc2nc3cc(N)cc(N)c3nc2-c2ccccc2)c1 | 13.8
COc1ccc(CNc2nc3cc(N)cc(N)c3nc2-c2ccccc2)cc1 | 51.3

System: SNB-75
Assay: Growth inhibition of human SNB75 cells after 48 hrs by sulforhodamine B assay
Type: functional
Settings: SNB-75, 48 h
How it was run: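 Run in the NCI 60-human-tumour-cell-line panel, tested over a 5-log dose range. Dose–response curves gave three values per cell line, each as a log10 molar concentration: GI50 (50% inhibition of net cell growth), TGI (total inhibition of net growth) and LC50 (50% net cell death). The mean graph midpoint is the arithmetic mean over all lines, with insensitive lines entered at the highest concentration tested.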

SMILES | GI50 [µM] | LC50 [µM]
COc1ccc(CNc2nc3cc(N)cc(N)c3nc2-c2ccccc2)cc1OC | 16.2 | 97.7
COc1cc(OC)cc(Oc2nc3cc(N)cc(N)c3nc2-c2ccccc2)c1 | 0.126 | –
Nc1cc(N)c2nc(-c3ccccc3)c(Sc3ccc(F)cc3)nc2c1 | 20.9 | > 100
COc1cc(CNc2nc3cc(N)cc(N)c3nc2-c2ccccc2)cc(OC)c1OC | 0.813 | > 50.1
COc1ccc(CNc2nc3cc(N)cc(N)c3nc2-c2ccccc2)cc1 | – | 72.4
Nc1cc(N)c2nc(-c3ccccc3)c(Oc3ccc(F)cc3)nc2c1 | 23.4 | > 100
Nc1cc(N)c2nc(-c3ccccc3)c(NCc3ccc(F)cc3)nc2c1 | 2.14 | > 100

Same assay, conditions: SNB-75, 48 h, read-out: pTGI (converted)

SMILES | TGI [µM]
COc1ccc(CNc2nc3cc(N)cc(N)c3nc2-c2ccccc2)cc1OC | 39.8
COc1cc(OC)cc(Oc2nc3cc(N)cc(N)c3nc2-c2ccccc2)c1 | 2.69
Nc1cc(N)c2nc(-c3ccccc3)c(Sc3ccc(F)cc3)nc2c1 | 47.9
COc1cc(CNc2nc3cc(N)cc(N)c3nc2-c2ccccc2)cc(OC)c1OC | 14.5
COc1ccc(CNc2nc3cc(N)cc(N)c3nc2-c2ccccc2)cc1 | 30.2
Nc1cc(N)c2nc(-c3ccccc3)c(Oc3ccc(F)cc3)nc2c1 | 49
Nc1cc(N)c2nc(-c3ccccc3)c(NCc3ccc(F)cc3)nc2c1 | 5.01

System: ACHN
Assay: Growth inhibition of human ACHN cells after 48 hrs by sulforhodamine B assay
Type: functional
Settings: not given

SMILES | GI50 [µM]
COc1ccc(CNc2nc3cc(N)cc(N)c3nc2-c2ccccc2)cc1OC | 13.8
Nc1cc(N)c2nc(-c3ccccc3)c(Sc3ccc(Cl)c(Cl)c3)nc2c1 | 1.7
COc1cc(OC)cc(Oc2nc3cc(N)cc(N)c3nc2-c2ccccc2)c1 | 14.8
Nc1cc(N)c2nc(-c3ccccc3)c(Sc3ccc(F)cc3)nc2c1 | > 100
COc1cc(CNc2nc3cc(N)cc(N)c3nc2-c2ccccc2)cc(OC)c1OC | 5.37
Nc1cc(N)c2nc(-c3ccccc3)c(Oc3ccc(Cl)c(Cl)c3)nc2c1 | 9.33
COc1ccc(CNc2nc3cc(N)cc(N)c3nc2-c2ccccc2)cc1 | 14.8
COc1cc(CNc2nc3cc(N)cc(N)c3nc2-c2ccccc2)cc(OC)c1 | 9.33
Nc1cc(N)c2nc(-c3ccccc3)c(Oc3ccc(F)cc3)nc2c1 | 13.8
Nc1cc(N)c2nc(-c3ccccc3)c(NCc3ccc(F)cc3)nc2c1 | 1.7
COc1ccc(Oc2nc3cc(N)cc(N)c3nc2-c2ccccc2)cc1 | 36.3

Same assay, conditions: read-out: pLC50 (the source's name) (converted)

SMILES | CC50 [µM]
COc1ccc(CNc2nc3cc(N)cc(N)c3nc2-c2ccccc2)cc1OC | 81.3
Nc1cc(N)c2nc(-c3ccccc3)c(Sc3ccc(Cl)c(Cl)c3)nc2c1 | 5.62
Nc1cc(N)c2nc(-c3ccccc3)c(Sc3ccc(F)cc3)nc2c1 | > 100
COc1cc(CNc2nc3cc(N)cc(N)c3nc2-c2ccccc2)cc(OC)c1OC | 23.4
Nc1cc(N)c2nc(-c3ccccc3)c(Oc3ccc(Cl)c(Cl)c3)nc2c1 | > 100
COc1ccc(CNc2nc3cc(N)cc(N)c3nc2-c2ccccc2)cc1 | 75.9
COc1cc(CNc2nc3cc(N)cc(N)c3nc2-c2ccccc2)cc(OC)c1 | > 100
Nc1cc(N)c2nc(-c3ccccc3)c(Oc3ccc(F)cc3)nc2c1 | 81.3
Nc1cc(N)c2nc(-c3ccccc3)c(NCc3ccc(F)cc3)nc2c1 | 5.62
COc1ccc(Oc2nc3cc(N)cc(N)c3nc2-c2ccccc2)cc1 | > 100

Same assay, conditions: read-out: pTGI (converted)

SMILES | TGI [µM]
COc1ccc(CNc2nc3cc(N)cc(N)c3nc2-c2ccccc2)cc1OC | 33.1
Nc1cc(N)c2nc(-c3ccccc3)c(Sc3ccc(Cl)c(Cl)c3)nc2c1 | 3.09
COc1cc(OC)cc(Oc2nc3cc(N)cc(N)c3nc2-c2ccccc2)c1 | 33.9
Nc1cc(N)c2nc(-c3ccccc3)c(Sc3ccc(F)cc3)nc2c1 | > 100
COc1cc(CNc2nc3cc(N)cc(N)c3nc2-c2ccccc2)cc(OC)c1OC | 11.2
Nc1cc(N)c2nc(-c3ccccc3)c(Oc3ccc(Cl)c(Cl)c3)nc2c1 | 47.9
COc1ccc(CNc2nc3cc(N)cc(N)c3nc2-c2ccccc2)cc1 | 33.9
COc1cc(CNc2nc3cc(N)cc(N)c3nc2-c2ccccc2)cc(OC)c1 | 47.9
Nc1cc(N)c2nc(-c3ccccc3)c(Oc3ccc(F)cc3)nc2c1 | 33.1
Nc1cc(N)c2nc(-c3ccccc3)c(NCc3ccc(F)cc3)nc2c1 | 3.09
COc1ccc(Oc2nc3cc(N)cc(N)c3nc2-c2ccccc2)cc1 | > 100

System: MDA-N
Assay: Growth inhibition of human MDA-N cells after 48 hrs by sulforhodamine B assay
Type: functional
Settings: not given

SMILES | GI50 [µM]
COc1ccc(CNc2nc3cc(N)cc(N)c3nc2-c2ccccc2)cc1 | 14.1
COc1cc(CNc2nc3cc(N)cc(N)c3nc2-c2ccccc2)cc(OC)c1 | 2.34
COc1ccc(Oc2nc3cc(N)cc(N)c3nc2-c2ccccc2)cc1 | 35.5

Same assay, conditions: read-out: pLC50 (the source's name) (converted)

SMILES | CC50 [µM]
COc1ccc(CNc2nc3cc(N)cc(N)c3nc2-c2ccccc2)cc1 | 53.7
COc1cc(CNc2nc3cc(N)cc(N)c3nc2-c2ccccc2)cc(OC)c1 | > 100
COc1ccc(Oc2nc3cc(N)cc(N)c3nc2-c2ccccc2)cc1 | > 100

Same assay, conditions: read-out: pTGI (converted)

SMILES | TGI [µM]
COc1ccc(CNc2nc3cc(N)cc(N)c3nc2-c2ccccc2)cc1 | 27.5
COc1cc(CNc2nc3cc(N)cc(N)c3nc2-c2ccccc2)cc(OC)c1 | 5.25
COc1ccc(Oc2nc3cc(N)cc(N)c3nc2-c2ccccc2)cc1 | > 100

Source: ChEMBL document CHEMBL1137710, “Synthesis and in vitro antitumor activity of new quinoxaline derivatives” (2009)
